In brackets after ≈: the same amount, converted by molar mass.
These compounds were tested on Pseudomonas aeruginosa (assay: Antimicrobial activity against Pseudomonas aeruginosa PAO1 KTL1 harboring oprD, mexAB-oprM gene after 18 hrs by agar dilution method). Details: not given.
Format: functional

| Compound | MIC |
| --- | --- |
| GENTAMICIN | 1.6 µg/mL |

Same assay, conditions: PAO1 KTL1, 18 h

| Compound | MIC |
| --- | --- |
| O=C(O)c1cn(C2CC2)c2cc(N3CCNCC3)c(F)cc2c1=O [CIPROFLOXACIN] | 0.8 µg/mL (≈ 2.41 µM) |

Each compound was assayed on Pseudomonas aeruginosa (assay: Antimicrobial activity against Pseudomonas aeruginosa GP4KT11 harboring oprD gene after 18 hrs by agar dilution method). Details: GP4KT11, 18 h.

| Compound | MIC |
| --- | --- |
| O=C(O)c1cn(C2CC2)c2cc(N3CCNCC3)c(F)cc2c1=O [CIPROFLOXACIN] | 0.2 µg/mL (≈ 0.604 µM) |

Each compound was assayed on Pseudomonas aeruginosa (assay: Antimicrobial activity against wild-type Pseudomonas aeruginosa GP62 after 18 hrs by agar dilution method). Details: not given.
Format: functional
In short: (§1)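 MICs by agar dilution following CLSI guidelines; plates incubated 18 h at 37°C.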

| Compound | MIC |
| --- | --- |
| GENTAMICIN | 1.6 µg/mL |

Same assay, conditions: GP62, 18 h

| Compound | MIC |
| --- | --- |
| O=C(O)c1cn(C2CC2)c2cc(N3CCNCC3)c(F)cc2c1=O [CIPROFLOXACIN] | 0.2 µg/mL (≈ 0.604 µM) |

The compounds below were run on Pseudomonas aeruginosa (assay: Antimicrobial activity against Pseudomonas aeruginosa GP4KT111 harboring oprD,mexAB-oprM gene after 18 hrs by agar dilution method). Details: not given.
Format: functional

| Compound | MIC |
| --- | --- |
| GENTAMICIN | 100 µg/mL |

Same assay, conditions: GP4KT111, 18 h

| Compound | MIC |
| --- | --- |
| O=C(O)c1cn(C2CC2)c2cc(N3CCNCC3)c(F)cc2c1=O [CIPROFLOXACIN] | 0.8 µg/mL (≈ 2.41 µM) |

What follows are compounds tested on Pseudomonas aeruginosa (assay: Antimicrobial activity against Pseudomonas aeruginosa PAO1 IPM46 harboring oprD gene after 18 hrs by agar dilution method). Details: not given.
Format: functional

| Compound | MIC |
| --- | --- |
| GENTAMICIN | 1.6 µg/mL |

Same assay, conditions: PAO1 IPM46, 18 h

| Compound | MIC |
| --- | --- |
| O=C(O)c1cn(C2CC2)c2cc(N3CCNCC3)c(F)cc2c1=O [CIPROFLOXACIN] | 0.2 µg/mL (≈ 0.604 µM) |

Each compound was assayed on Pseudomonas aeruginosa (assay: Antimicrobial activity against wild-type Pseudomonas aeruginosa GP37 after 18 hrs by agar dilution method). Details: not given.
Format: functional
In short: as §1

| Compound | MIC |
| --- | --- |
| GENTAMICIN | 100 µg/mL |

Same assay, conditions: GP37, 18 h

| Compound | MIC |
| --- | --- |
| O=C(O)c1cn(C2CC2)c2cc(N3CCNCC3)c(F)cc2c1=O [CIPROFLOXACIN] | 0.2 µg/mL (≈ 0.604 µM) |

What follows are compounds tested on Pseudomonas aeruginosa (assay: Antimicrobial activity against Pseudomonas aeruginosa GP61KT51 harboring oprD,mexAB-oprM gene after 18 hrs by agar dilution method). Details: not given.
Format: functional

| Compound | MIC |
| --- | --- |
| GENTAMICIN | 1.6 µg/mL |

Same assay, conditions: GP61KT51, 18 h

| Compound | MIC |
| --- | --- |
| O=C(O)c1cn(C2CC2)c2cc(N3CCNCC3)c(F)cc2c1=O [CIPROFLOXACIN] | 0.8 µg/mL (≈ 2.41 µM) |

Each compound was assayed on Pseudomonas aeruginosa (assay: Antimicrobial activity against wild-type Pseudomonas aeruginosa GP20 after 18 hrs by agar dilution method). Details: not given.
Format: functional
In short: as §1

| Compound | MIC |
| --- | --- |
| GENTAMICIN | 3.1 µg/mL |

Same assay, conditions: GP20, 18 h

| Compound | MIC |
| --- | --- |
| O=C(O)c1cn(C2CC2)c2cc(N3CCNCC3)c(F)cc2c1=O [CIPROFLOXACIN] | 0.2 µg/mL (≈ 0.604 µM) |

Each compound was assayed on Pseudomonas aeruginosa (assay: Antimicrobial activity against Pseudomonas aeruginosa PAO1 SO20 harboring mexAB-oprM gene after 18 hrs by agar dilution method). Details: not given.
Format: functional

| Compound | MIC |
| --- | --- |
| GENTAMICIN | 1.6 µg/mL |

Same assay, conditions: PAO1 SO20, 18 h

| Compound | MIC |
| --- | --- |
| O=C(O)c1cn(C2CC2)c2cc(N3CCNCC3)c(F)cc2c1=O [CIPROFLOXACIN] | 0.8 µg/mL (≈ 2.41 µM) |

What follows are compounds tested on Pseudomonas aeruginosa (assay: Antimicrobial activity against Pseudomonas aeruginosa PAO1 after 18 hrs by agar dilution method). Details: not given.
Format: functional
In short: as §1

| Compound | MIC |
| --- | --- |
| GENTAMICIN | 1.6 µg/mL |

Same assay, conditions: PAO1, 18 h

| Compound | MIC |
| --- | --- |
| O=C(O)c1cn(C2CC2)c2cc(N3CCNCC3)c(F)cc2c1=O [CIPROFLOXACIN] | 0.2 µg/mL (≈ 0.604 µM) |

The compounds below were run on Pseudomonas aeruginosa (assay: Antimicrobial activity against wild-type Pseudomonas aeruginosa GP61 after 18 hrs by agar dilution method). Details: not given.
Format: functional
In short: as §1

| Compound | MIC |
| --- | --- |
| GENTAMICIN | 1.6 µg/mL |

Same assay, conditions: GP61, 18 h

| Compound | MIC |
| --- | --- |
| O=C(O)c1cn(C2CC2)c2cc(N3CCNCC3)c(F)cc2c1=O [CIPROFLOXACIN] | 0.2 µg/mL (≈ 0.604 µM) |

What follows are compounds tested on Pseudomonas aeruginosa (assay: Antimicrobial activity against wild-type Pseudomonas aeruginosa GP4 after 18 hrs by agar dilution method). Details: not given.
Format: functional
In short: as §1

| Compound | MIC |
| --- | --- |
| GENTAMICIN | 100 µg/mL |

Same assay, conditions: GP4, 18 h

| Compound | MIC |
| --- | --- |
| O=C(O)c1cn(C2CC2)c2cc(N3CCNCC3)c(F)cc2c1=O [CIPROFLOXACIN] | 0.2 µg/mL (≈ 0.604 µM) |

These compounds were tested on Pseudomonas aeruginosa (assay: Antimicrobial activity against Pseudomonas aeruginosa PAO1 KTL harboring oprD gene after 18 hrs by agar dilution method). Details: not given.
Format: functional
In short: (§2)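 Carbapenem-resistant mutants were isolated on carbapenem-containing AB3 agar after 10^6-fold dilution and broth culture, with or without ciprofloxacin or ofloxacin. Randomly picked colonies were checked for MIC by agar dilution following CLSI guidelines, with 18 h incubation at 37°C. PAO1KTL and PAO1KTS came from meropenem selection without fluoroquinolone.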

| Compound | MIC |
| --- | --- |
| O=C(O)c1cn(C2CC2)c2cc(N3CCNCC3)c(F)cc2c1=O [CIPROFLOXACIN] | 0.2 µg/mL (≈ 0.604 µM) |
| GENTAMICIN | 1.6 µg/mL |

The compounds below were run on Pseudomonas aeruginosa (assay: Antimicrobial activity against Pseudomonas aeruginosa GP4KT111 harboring oprD gene after 18 hrs by agar dilution method). Details: GP4KT11.
Format: functional

| Compound | MIC |
| --- | --- |
| GENTAMICIN | 100 µg/mL |

Each compound was assayed on Pseudomonas aeruginosa (assay: Antimicrobial activity against Pseudomonas aeruginosa GP20KT21 harboring oprD gene after 18 hrs by agar dilution method). Details: not given.
Format: functional
In short: as §2

| Compound | MIC |
| --- | --- |
| GENTAMICIN | 3.1 µg/mL |

Same assay, conditions: GP20KT21, 18 h

| Compound | MIC |
| --- | --- |
| O=C(O)c1cn(C2CC2)c2cc(N3CCNCC3)c(F)cc2c1=O [CIPROFLOXACIN] | 0.2 µg/mL (≈ 0.604 µM) |

The compounds below were run on Pseudomonas aeruginosa (assay: Antimicrobial activity against Pseudomonas aeruginosa PAO1 KTS harboring mexAB-oprM gene after 18 hrs by agar dilution method). Details: not given.
Format: functional
In short: as §2

| Compound | MIC |
| --- | --- |
| O=C(O)c1cn(C2CC2)c2cc(N3CCNCC3)c(F)cc2c1=O [CIPROFLOXACIN] | 0.8 µg/mL (≈ 2.41 µM) |
| GENTAMICIN | 1.6 µg/mL |

These compounds were tested on Pseudomonas aeruginosa (assay: Antimicrobial activity against Pseudomonas aeruginosa GP62KT41 harboring oprD gene after 18 hrs by agar dilution method). Details: not given.
Format: functional
In short: as §2

| Compound | MIC |
| --- | --- |
| GENTAMICIN | 1.6 µg/mL |

Same assay, conditions: GP62KT41, 18 h

| Compound | MIC |
| --- | --- |
| O=C(O)c1cn(C2CC2)c2cc(N3CCNCC3)c(F)cc2c1=O [CIPROFLOXACIN] | 0.2 µg/mL (≈ 0.604 µM) |

Each compound was assayed on Pseudomonas aeruginosa (assay: Antimicrobial activity against Pseudomonas aeruginosa GP37KT31 harboring oprD gene after 18 hrs by agar dilution method). Details: not given.
Format: functional
In short: as §2

| Compound | MIC |
| --- | --- |
| GENTAMICIN | 100 µg/mL |

Same assay, conditions: GP37KT31, 18 h

| Compound | MIC |
| --- | --- |
| O=C(O)c1cn(C2CC2)c2cc(N3CCNCC3)c(F)cc2c1=O [CIPROFLOXACIN] | 0.2 µg/mL (≈ 0.604 µM) |

Source: ChEMBL document CHEMBL1275521, “Fluoroquinolone enhances the mutation frequency for meropenem-selected carbapenem resistance in Pseudomonas aeruginosa, but use of the high-potency drug doripenem inhibits mutant formation” (2008)
